Values belong to the compound of their own block, whether it stands above or below them.
Legend:
[1] = Cytotoxicity against human corneal cells assessed as reduction in cell viability at 5 to 20 uM after 24 hrs by MTT assay; assay type: cell-based
Procedure, shortened: (§1)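 Corneal cells kept in corneal medium; hepatocytes isolated from 8-week-old BALB/c mice and kept in M199/EBSS with 10% FBS. Cells given a range of drug concentrations for 24 h. MTT absorbance read at 595 nm and normalized to DMSO; two independent experiments in duplicate, mean ± SEM.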

[2] = tested on: Hepatocyte; experiment: Cytotoxicity against mouse primary hepatocytes assessed as reduction in cell viability at 5 to 20 uM after 24 hrs by MTT assay; assay type: cell-based; procedure, shortened: as §1
[3] = tested on: HeLa; experiment: Induction of apoptosis in human HeLa cells assessed as live cells at 20 uM after 24 hrs by Annexin V-FITC/propidium iodide staining based flow cytometry (reference value: 90.1%); assay type: functional
[4] = tested on: HeLa; experiment: Induction of apoptosis in human HeLa cells assessed as early apoptotic cells at 20 uM after 24 hrs by Annexin V-FITC/propidium iodide staining based flow cytometry (reference value: 3.9%); assay type: functional
[5] = tested on: HeLa; experiment: Induction of apoptosis in human HeLa cells assessed as late apoptotic cells at 20 uM after 24 hrs by Annexin V-FITC/propidium iodide staining based flow cytometry (reference value: 5.3%); assay type: functional
[6] = tested on: HeLa; experiment: Induction of apoptosis in human HeLa cells assessed as necrotic cells at 20 uM after 24 hrs by Annexin V-FITC/propidium iodide staining based flow cytometry (reference value: 0.7%); assay type: functional
[7] = tested on: PC-3; experiment: Induction of apoptosis in human PC3 cells assessed as live cells at 20 uM after 24 hrs by Annexin V-FITC/propidium iodide staining based flow cytometry (reference value: 97.4%); assay type: functional
[8] = tested on: PC-3; experiment: Induction of apoptosis in human PC3 cells assessed as early apoptotic cells at 20 uM after 24 hrs by Annexin V-FITC/propidium iodide staining based flow cytometry (reference value: 0.7%); assay type: functional
[9] = tested on: PC-3; experiment: Induction of apoptosis in human PC3 cells assessed as late apoptotic cells at 20 uM after 24 hrs by Annexin V-FITC/propidium iodide staining based flow cytometry (reference value: 1.5%); assay type: functional
[10] = tested on: PC-3; experiment: Induction of apoptosis in human PC3 cells assessed as necrotic cells at 20 uM after 24 hrs by Annexin V-FITC/propidium iodide staining based flow cytometry (reference value: 0.2%); assay type: functional
[11] = biological target: T1, Heat shock protein 75 kDa, mitochondrial (Homo sapiens, UniProt Q12931); experiment: Inhibition of FITC3-labeled PU-H71 binding to recombinant human N-terminal His6-tagged TRAP1 (60 to 561 residues) expressed in Escherichia coli BL21(DE3) after 24 hrs by fluorescence polarization assay
T1 sequence (Q12931 whole entry): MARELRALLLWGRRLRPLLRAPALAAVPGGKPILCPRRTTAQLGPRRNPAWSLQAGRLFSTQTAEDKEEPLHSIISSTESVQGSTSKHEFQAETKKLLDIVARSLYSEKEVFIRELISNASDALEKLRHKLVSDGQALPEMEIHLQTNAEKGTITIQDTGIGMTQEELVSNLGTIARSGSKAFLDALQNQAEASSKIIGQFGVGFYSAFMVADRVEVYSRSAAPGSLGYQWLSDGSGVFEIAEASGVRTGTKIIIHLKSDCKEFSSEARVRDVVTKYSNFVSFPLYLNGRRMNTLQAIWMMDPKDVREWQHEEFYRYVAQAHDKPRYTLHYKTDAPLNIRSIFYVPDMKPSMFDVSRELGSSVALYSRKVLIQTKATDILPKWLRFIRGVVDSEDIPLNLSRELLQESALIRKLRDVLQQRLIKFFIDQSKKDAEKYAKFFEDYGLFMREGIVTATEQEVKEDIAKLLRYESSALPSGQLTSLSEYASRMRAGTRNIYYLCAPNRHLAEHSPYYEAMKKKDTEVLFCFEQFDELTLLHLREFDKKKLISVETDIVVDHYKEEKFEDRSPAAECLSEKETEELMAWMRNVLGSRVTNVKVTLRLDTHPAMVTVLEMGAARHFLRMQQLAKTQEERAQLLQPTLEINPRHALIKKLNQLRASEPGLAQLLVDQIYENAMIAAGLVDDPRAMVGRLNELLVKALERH
Procedure, shortened: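 Recombinant TRAP1 (100 nM) incubated with 10 nM 1-FITC3 probe and varying inhibitor concentrations for 24 h at 4 °C. Buffer: PBS-type salts with 1 mM DTT, 2 mM MgCl2, 0.1 mg/mL BSA, 0.05% NP40, pH 7.3. Polarization (mP) scaled to maximum and minimum values; mean ± SEM of two independent experiments.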

[12] = biological target: Heat shock protein HSP 90-alpha (Homo sapiens, UniProt P07900); experiment: Inhibition of FITC3-labeled PU-H71 binding to recombinant HSP90alpha (unknown origin) after 24 hrs by fluorescence polarization assay
[13] = biological target: T2, Heat shock protein HSP90 (Homo sapiens, UniProt P07900+P08238); experiment: Inhibition of HSP90 in human HeLa cells assessed as induction of HSP70 protein expression at 10 uM after 6 hrs by Western blot method; assay type: cell-based
[14] = biological target: T2, Heat shock protein HSP90; experiment: Inhibition of HSP90 in human PC3 cells assessed as induction of HSP70 protein expression at 10 uM after 6 hrs by Western blot method; assay type: cell-based

Compound: CCNC(=O)c1noc(-c2cc(C(C)C)c(O)cc2O)c1-c1ccc(CN2CCOCC2)cc1 [LUMINESPIB]
- Activity [1]: Toxic
- Activity [2]: Toxic
- Activity [3]: 83%
- Activity [4]: 7.5%
- Activity [5]: 8.6%
- Activity [6]: 0.9%
- Activity [7]: 93.5%
- Activity [8]: 0.7%
- Activity [9]: 5%
- Activity [10]: 0.9%

- IC50 [11]: > 10 µM
- IC50 [12]: > 10 µM
Compound: Nc1nc(Cl)c2cnc(Cc3ccc4c(c3)OCO4)n2n1

Compound: CO[C@H]1/C=C\C=C(/C)C(=O)NC2=CC(=O)C(NCCN(C)C)=C(C[C@@H](C)C[C@H](OC)[C@H](O)[C@@H](C)/C=C(\C)[C@@H]1OC(N)=O)C2=O [ALVESPIMYCIN]
- inhibition (INH) [13]: Active
- inhibition (INH) [14]: Active
- Activity [1]: Toxic
- Activity [2]: Toxic

- IC50 [11]: 6.34 µM
- IC50 [12]: 8.93 µM
Compound: Nc1nc(Cl)c2cnn(Cc3ccc4c(c3)OCO4)c2n1

Source: ChEMBL document CHEMBL4017501, “Paralog Specificity Determines Subcellular Distribution, Action Mechanism, and Anticancer Activity of TRAP1 Inhibitors” (J Med Chem, 2017)
